# In ChEMBL document CHEMBL1121812, “Promotion of carbohydrate oxidation in the heart by some phenylglyoxylic acids” (1981):
# Columns and labels:
# [1] = target: T1, Pyruvate dehydrogenase kinase (Rattus norvegicus) (UniProt Q63065+A6IPZ9+Q64536+O54937); experiment: Tested for pyruvate oxidation in rat diaphragm, measured as % conversion of [14C]pyruvate to 14CO2 at 2 mM concentration; type: functional, tissue-based
# Summary of the method: (§1)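 Rat diaphragm cut into four portions, each weighed and preincubated 1 h at 37 °C in Krebs-Ringer bicarbonate, pH 7.4, gassed O2/CO2 (18:1), alone (control) or with compound. Then 4 mM (final) 1- or 2-14C sodium pyruvate added, 1 h at 37 °C. Stopped with H2SO4; 14CO2 trapped in hyamine hydroxide, scintillation counted. Tissue-free blanks included. Reported as percent stimulation versus control.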
# [2] = target: T1, Pyruvate dehydrogenase kinase (Rattus norvegicus); experiment: Tested for pyruvate oxidation in rat diaphragm, measured as % conversion of [14C]pyruvate to 14CO2 at 0.5 mM concentration of DCA (dichloroacetic acid); type: functional, tissue-based; summary of the method: as §1
# [3] = target: T1, Pyruvate dehydrogenase kinase (Rattus norvegicus); experiment: Percent Stimulation of pyruvate oxidation in rat diaphragm was measured at 2 mM concentration of DCA (dichloroacetic acid); type: functional, tissue-based; summary of the method: as §1
# [4] = target: T1, Pyruvate dehydrogenase kinase (Rattus norvegicus); experiment: Pyruvate dehydrogenase active/ Pyruvate dehydrogenase total was measured by sc administering the DCA in rat at a dose of 1.2 mmol/kg; type: functional, organism-based
# Summary of the method: (§2)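 Hearts frozen in liquid N2, powdered, homogenized in ice-cold phosphate/EDTA/DTT/pyruvate medium. PDH active assayed directly; PDH total after 20 min at 30 °C with 5 mM MgCl2, 2.5 mM CaCl2. 14CO2 from 0.1 mM [1-14C]pyruvate with CoA, NAD, TPP at 30 °C; expressed as % PDH active/total; ≥3 rats/group.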
# [5] = target: T1, Pyruvate dehydrogenase kinase (Rattus norvegicus); experiment: Pyruvate dehydrogenase activity in vivo was measured following subcutaneous administration of 1.2 mmol/kg; type: functional, organism-based; summary of the method: as §2
# [6] = organism: Rattus norvegicus; experiment: (§3) Compound was tested in vitro for pyruvate oxidation in rat diaphragm, measured as % conversion of [14C]pyruvate to 14CO2 at 2 mM concentration of DCA (dichloroacetic acid); type: functional; summary of the method: as §1
# [7] = organism: Rattus norvegicus; experiment: as §3; type: functional; summary of the method: as §1; remark: listed apart in the source
# [8] = system: pyruvate dehydrogenase (Rattus norvegicus); experiment: Tested for pyruvate oxidation in rat diaphragm, measured as % conversion of [14C]pyruvate to 14CO2 at 5 mM concentration
# [9] = organism: Rattus norvegicus; experiment: Percent Stimulation of pyruvate oxidation in Rat by the compound was measured at 2 mM concentration of DCA (dichloroacetic acid); type: functional; summary of the method: as §1
# [10] = organism: Rattus norvegicus; experiment: Percent stimulation of pyruvate oxidation in rat diaphragm by the compound was measured at 2 mM concentration; type: functional; summary of the method: as §1
# [11] = organism: Rattus norvegicus; experiment: Percent Stimulation of pyruvate oxidation in rat diaphragm by the compound was measured at 2 mM concentration; type: functional; summary of the method: as §1
# [12] = system: Pyruvate dehydrogenase complex (Rattus norvegicus); experiment: Tested for pyruvate oxidation in rat diaphragm, measured as % conversion of [14C]pyruvate to 14CO2 at 2 mM concentration
# [13] = organism: Rattus norvegicus; experiment: Compound was tested in vitro for pyruvate oxidation in Rat, measured as % conversion of [14C]pyruvate to 14CO2 at 0.5 mM concentration of DCA (dichloroacetic acid); type: functional; summary of the method: as §1
# [14] = system: Rattus norvegicus; experiment: Pyruvate dehydrogenase activity in vivo was measured following subcutaneous administration of 1.2 mmol/kg of the DCA in rat at a dose of 1.2 mmol/kg; type: functional; summary of the method: as §2
# [15] = organism: Rattus norvegicus; experiment: Percent Stimulation of pyruvate oxidation in Rat by the compound was measured at 0.5 mM concentration of DCA (dichloroacetic acid); type: functional; summary of the method: as §1
# [16] = system: Rattus norvegicus; experiment: Pyruvate dehydrogenase active/ Pyruvate dehydrogenase total was measured by sc administering the compound in rat at a dose of 1.2 mmol/kg; type: functional; summary of the method: as §2
Stimulation [1],Stimulation [2],Stimulation [3],PDH active/PDH total [4],PDH active/PDH total [5],Stimulation [8],Compound,other results
22%,16%,100%,,,,CCS(=O)(=O)Nc1ccc(C(=O)C(=O)O)cc1,
29%,11%,120%,90%,11%,,C=CCc1cc(C(=O)C(=O)O)ccc1O,
,,,,,71%,O=C(O)C(=O)c1ccc(Cl)cc1,Stimulation [6]: 48%; Stimulation [7]: 82%
,,,87%,82%,,N[C@H](C(=O)O)c1ccc(O)cc1 (stereo in doubt; L-25),
,,,,,,N[C@H](C(=O)O)c1ccc(O)cc1 (stereo in doubt; D-26) [OXFENICINE],Stimulation [9]: 130%; Stimulation [10]: 26%
,,132%,76%,20%,28%,CSc1ccc(C(N)C(=O)O)cc1 (racemic),Stimulation [11]: 65%
,,,,,,COc1ccc(C(N)C(=O)O)cc1 (stereo in doubt; D-28) [listing 1 of 2 here],Stimulation [9]: 108%; Stimulation [10]: 17%
,1%,156%,,,16%,CN(C)c1ccc(C(=O)C(=O)O)cc1,Stimulation [11]: -5%
,,,90%,5%,115%,COc1ccc(C(N)C(=O)O)cc1 (stereo in doubt; L-27) [listing 1 of 2 here],
,,101%,82%,69%,154%,CSc1ccc(C(=O)C(=O)O)cc1,Stimulation [12]: 123%
,,163%,,,-2%,COc1ccccc1C(=O)C(=O)O,Stimulation [11]: -10%
,,,,,,COc1ccc(C(N)C(=O)O)cc1 (stereo in doubt; L-27) [listing 2 of 2 here],Stimulation [13]: 79%; Stimulation [9]: 122%; Stimulation [10]: 124%
,63%,142%,96%,12%,,O=C(O)C(=O)c1ccc(O)cc1,Stimulation [11]: 80%
23%,12%,108%,,,,O=C(O)C(=O)c1ccc(CO)cc1,
132%,62%,161%,97%,49%,,COc1ccc(C(=O)C(=O)O)cc1,Stimulation [11]: 132%
43%,20%,,,50%,,Cc1ccc(C(=O)C(=O)O)cc1,Stimulation [6]: 100%; PDH active/PDH total [14]: 97%
21%,2%,107%,89%,31%,,Cc1cc(C(=O)C(=O)O)ccc1O,
36%,24%,95%,,,,Cc1ccc(C(N)C(=O)O)cc1 (stereo not given),
113%,76%,200%,96%,14%,,CCCCSc1ccc(C(=O)C(=O)O)cc1,
,,,,,,N[C@H](C(=O)O)c1ccc(O)cc1 (stereo in doubt; L-25) [OXFENICINE],Stimulation [15]: 84%; Stimulation [9]: 123%; Stimulation [10]: 136%
85%,42%,219%,87%,38%,,O=C(O)C(=O)c1ccccc1,
231%,164%,158%,82%,73%,,CCSc1ccc(C(=O)C(=O)O)cc1,
,,,87%,11%,-14%,COc1ccc(C(N)C(=O)O)cc1 (stereo in doubt; D-28) [listing 2 of 2 here],
,,132%,80%,5%,24%,CCSc1ccc(C(N)C(=O)O)cc1 (racemic),Stimulation [11]: 20%
,,,,,,NC(C(=O)O)c1ccccc1 (stereo not given),Stimulation [9]: 90%; PDH active/PDH total [16]: 13%
162%,26%,200%,96%,51%,,CC(C)Sc1ccc(C(=O)C(=O)O)cc1,
,,,87%,26%,,N[C@H](C(=O)O)c1ccc(O)cc1 (stereo in doubt; D-26),
85%,5%,120%,87%,12%,,O=C(O)C(=O)c1cc(I)c(O)c(I)c1,
,,200%,,,20%,NC(=O)c1ccc(C(=O)C(=O)O)cc1,Stimulation [11]: 11%

Compound,Stimulation [1],Stimulation [2],Stimulation [3],PDH active/PDH total [4],PDH active/PDH total [5],Stimulation [8],other results
NC(C(=O)O)c1ccc(Cl)cc1 (stereo not given),102%,43%,99%,90%,43%,,
